Molecules are shown by their SMILES.

The source of these data is ChEMBL document CHEMBL3526048, “In vitro metabolism of rivoglitazone, a novel peroxisome proliferator-activated receptor γ agonist, in rat, monkey, and human liver microsomes and freshly isolated hepatocytes” (Drug Metab Dispos, 2011).

In data set [1] the test system is Liver microsome. In words: Drug metabolism in human liver microsomes assessed as formation of 2-mercapto-3-(4-((6-methoxy-1-methyl-1H-benzo[d]imidazol-2-yl)methoxy)phenyl)propanamide at 20 uM after 2 hrs by radio-HPLC/LC-MS/MS analysis in presence of NADPH-generating system and NADPH-generating system/SAM. The format is ADME.
Data set [2] can be described thus: Drug metabolism in human hepatocytes assessed as formation of 3-(4-((6-methoxy-1-methyl-1H-benzo[d]imidazol-2-yl)methoxy)phenyl)-2-(methylthio)propanamide at 30 uM after 3 hrs by radio-HPLC/LC-MS/MS analysis in presence of NADPH-generating system/SAM. It counts as ADME, cell-based, Hepatocyte.
Data set [3] addresses T1, UDP-glucuronosyltransferase 2B7 (Homo sapiens, UniProt P16662).
T1 sequence (P16662 whole entry): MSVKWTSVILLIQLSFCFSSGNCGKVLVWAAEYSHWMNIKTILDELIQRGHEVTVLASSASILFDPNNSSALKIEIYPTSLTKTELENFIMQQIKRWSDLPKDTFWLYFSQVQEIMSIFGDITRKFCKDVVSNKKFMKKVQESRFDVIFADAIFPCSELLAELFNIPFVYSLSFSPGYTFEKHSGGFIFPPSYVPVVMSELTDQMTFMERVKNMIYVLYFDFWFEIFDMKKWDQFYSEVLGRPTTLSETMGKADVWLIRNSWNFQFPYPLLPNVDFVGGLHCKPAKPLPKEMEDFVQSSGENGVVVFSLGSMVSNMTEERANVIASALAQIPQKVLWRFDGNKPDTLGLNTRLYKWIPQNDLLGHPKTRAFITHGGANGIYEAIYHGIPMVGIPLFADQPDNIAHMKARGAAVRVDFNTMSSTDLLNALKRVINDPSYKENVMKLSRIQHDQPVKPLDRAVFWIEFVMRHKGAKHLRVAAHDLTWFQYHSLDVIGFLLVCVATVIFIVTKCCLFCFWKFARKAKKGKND
In words: Activity of human UGT2B7 expressed in microsomes isolated from baculovirus infected insect cell assessed as enzyme-mediated 3-(4-((6-methoxy-1-methyl-1H-benzo[d]imidazol-2-yl)methoxy)phenyl)-2-(methylsulfinyl)propanamide formation at 20 uM after 4 hrs by radio-HPLC/LC-MS/MS analysis in presence of NADPH-generating system/SAM. It counts as ADME.

Data set [4] deals with Cytochrome P450 3A5 (Homo sapiens, UniProt P20815). In words: Activity of human CYP3A5 expressed in microsomes isolated from baculovirus infected insect cell assessed as enzyme-mediated 3-(4-((6-methoxy-1-methyl-1H-benzo[d]imidazol-2-yl)methoxy)phenyl)-2-(methylsulfinyl)propanamide formation at 20 uM after 2 hrs by radio-HPLC/LC-MS/MS analysis in presence of NADPH-generating system/SAM. The format is ADME. The essentials: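 cDNA-expressed human CYP3A5 in baculovirus-insect-cell microsomes (1 mg/ml protein) was incubated with [¹⁴C]rivoglitazone (20 μM) in 50 mM potassium phosphate (pH 7.4) or 100 mM Tris-HCl (pH 7.5). NADPH-generating system: 2 mM NADP⁺, 20 mM glucose 6-phosphate, 2 units/ml G6PDH, 10 mM MgCl₂. Incubation ran 2 h at 37°C with shaking; insect-cell control supersomes served as control. Acetonitrile stop, supernatant concentrated, then radio-HPLC, LC-MS and LC-MS/MS.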

Data set [5] addresses T1, UDP-glucuronosyltransferase 2B7. In words: Activity of human UGT2B7 expressed in microsomes isolated from baculovirus infected insect cell assessed as enzyme-mediated 2-mercapto-3-(4-((6-methoxy-1-methyl-1H-benzo[d]imidazol-2-yl)methoxy)phenyl)propanamide formation at 20 uM after 4 hrs by radio-HPLC/LC-MS/MS analysis in presence of NADPH-generating system and NADPH-generating system/SAM in presence of UDPGA and UDPGA/SAM. It counts as ADME.

In data set [6] the target is T2, Cytochrome P450 1A2 (Homo sapiens, UniProt P05177).
T2 sequence (P05177 whole entry): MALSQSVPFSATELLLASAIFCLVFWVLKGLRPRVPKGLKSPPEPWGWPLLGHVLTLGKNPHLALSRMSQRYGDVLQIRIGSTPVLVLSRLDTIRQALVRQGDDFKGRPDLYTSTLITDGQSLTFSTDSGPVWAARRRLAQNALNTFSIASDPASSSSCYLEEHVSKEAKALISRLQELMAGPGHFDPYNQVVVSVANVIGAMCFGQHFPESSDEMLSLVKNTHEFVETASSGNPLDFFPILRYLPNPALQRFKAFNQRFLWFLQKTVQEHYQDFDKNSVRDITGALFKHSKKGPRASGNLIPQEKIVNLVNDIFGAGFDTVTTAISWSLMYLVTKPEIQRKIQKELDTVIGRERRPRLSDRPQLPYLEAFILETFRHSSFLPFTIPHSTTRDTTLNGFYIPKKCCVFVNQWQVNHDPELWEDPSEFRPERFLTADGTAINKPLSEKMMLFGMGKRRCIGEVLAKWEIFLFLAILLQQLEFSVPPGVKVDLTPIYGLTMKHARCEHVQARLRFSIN
The experiment in a line: Activity of human CYP1A2 expressed in microsomes isolated from baculovirus infected insect cell assessed as enzyme-mediated 5-(4-((6-methoxy-1H-benzo[d]imidazol-2-yl)methoxy)benzyl)thiazolidine-2,4-dione formation at 20 uM after 2 hrs by radio-HPLC/LC-MS/MS analysis in presence of NADPH-generating system and NADPH-generating system/SAM. The format is ADME. The essentials: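 Baculovirus/insect-cell microsomes expressing single human CYPs, 1 mg/ml protein, with 50 mM potassium phosphate (pH 7.4) or 100 mM Tris-HCl (pH 7.5). NADPH-generating system: 2 mM NADP⁺, 20 mM glucose 6-phosphate, 2 units/ml G6PDH, 10 mM MgCl₂. [¹⁴C]rivoglitazone at 20 μM, 2 h at 37°C with shaking. Control used insect-cell control supersomes. Stopped with acetonitrile; supernatant concentrated under nitrogen; metabolites analysed by radio-HPLC, LC-MS and LC-MS/MS.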

Data set [7] relates to Hepatocyte (Macaca fascicularis). In words: Drug level in monkey hepatocytes treated with [14C]-rivoglitazone at 30 uM after 3 hrs by radio-HPLC/LC-MS/MS analysis in presence of UDPGA, UDPGA/SAM and NADPH-generating system. Conditions: cynomolgus monkey.

Cytochrome P450 3A5, sequence (P20815 whole entry): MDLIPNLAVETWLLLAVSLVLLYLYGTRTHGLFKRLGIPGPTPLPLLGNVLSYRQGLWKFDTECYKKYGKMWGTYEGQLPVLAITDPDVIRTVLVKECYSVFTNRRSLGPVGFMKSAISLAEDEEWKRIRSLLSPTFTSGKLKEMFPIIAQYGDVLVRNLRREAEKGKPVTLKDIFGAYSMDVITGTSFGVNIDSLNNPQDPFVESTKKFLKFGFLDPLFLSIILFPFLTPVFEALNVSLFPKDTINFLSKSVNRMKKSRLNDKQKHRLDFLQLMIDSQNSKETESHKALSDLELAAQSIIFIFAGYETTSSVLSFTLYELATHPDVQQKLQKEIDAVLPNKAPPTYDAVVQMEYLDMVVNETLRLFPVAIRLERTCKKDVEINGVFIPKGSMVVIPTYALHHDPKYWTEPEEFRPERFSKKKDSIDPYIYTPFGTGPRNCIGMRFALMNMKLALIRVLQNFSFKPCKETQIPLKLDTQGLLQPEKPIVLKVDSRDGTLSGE

On to `COc1ccc2nc(COc3ccc(C[14CH]4SC(=O)NC4=O)cc3)n(C)c2c1.Cl` (racemic), for which the Drug metabolism result in data set [1] is listed as “metabolite_detected”; in data set [2] it was “metabolite_detected”; in data set [3], “metabolite_not_detected”; in data set [4], “metabolite_not_detected”; in data set [5], “metabolite_not_detected”; in data set [6], “metabolite_detected”.
As to `COc1ccc2nc(COc3ccc(CC(S)C(=O)O)cc3)n(C)c2c1` (configuration not stated), in data set [7], the Drug metabolism entry was “metabolite_not_detected”.
